Bioassay records: PubChem BioAssay, Broad Institute
Many of the other results were omitted from the sample, so hits are more common in it than they were.
CDK5 p35 inh = inhibitors of human CDK5/p35 kinase; Q00535+Q15078; Recombinant CDK5/p35, ADP-Glo luminescence, 60 min; inhibition, % at 10 µM; 0.01% of 330,000 active; AID 488839;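 active means highest replicate inhibition of at least 50% and at least 75% of replicates reaching 50%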;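 further: plate controls were DMSO neutral control for no effect and GW8510 at 10 µM for full effect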
GSK3 alpha inh = human GSK-3 alpha kinase inhibition; 0.1% of 320,000 active; ADP-Glo luminescence, 60 min; AID 2650; inhibition, % at 10 µM;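 active means more than half of replicates show inhibition above 20%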;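 further: GST-tagged GSK-3 alpha with peptide substrate and 25 µM ATP; 0% = DMSO neutral wells and 100% = GW8510 positive control wells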
Target sequence (P49840 whole entry, looked up): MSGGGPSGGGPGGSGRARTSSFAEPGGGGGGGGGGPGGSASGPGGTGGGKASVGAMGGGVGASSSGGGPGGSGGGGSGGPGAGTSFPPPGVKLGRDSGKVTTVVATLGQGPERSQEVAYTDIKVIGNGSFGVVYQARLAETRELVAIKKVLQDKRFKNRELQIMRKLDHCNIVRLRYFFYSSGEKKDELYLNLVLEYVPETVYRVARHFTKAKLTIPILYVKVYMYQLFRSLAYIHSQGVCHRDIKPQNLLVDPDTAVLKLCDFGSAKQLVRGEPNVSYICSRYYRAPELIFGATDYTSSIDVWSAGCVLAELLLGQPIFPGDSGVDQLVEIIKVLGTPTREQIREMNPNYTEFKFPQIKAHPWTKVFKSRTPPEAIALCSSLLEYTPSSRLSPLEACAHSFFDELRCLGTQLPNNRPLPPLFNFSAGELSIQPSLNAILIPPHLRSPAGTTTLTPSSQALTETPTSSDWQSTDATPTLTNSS
GSK3B inh = blocks human GSK3beta kinase activity; GST-GSK3beta kinase, ADP-Glo luminescence, 60 min; stronger effect = lower value; activity score (negative = inhibition), % at 10 µM; 0.038% of 300,000 active; AID 2097;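 active means more than half of replicate wells score below -50%, meaning over 50% inhibition versus plate controls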;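 further: 0% = median DMSO wells and -100% = median GW8510 positive control wells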
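Test system – GST-tagged human GSK3beta kinase, cell-free · Incubation – 60 min enzyme reaction, room temperature · Signal – ADP-Glo luminescence · Also added – peptide substrate and ATP at 25 µM · Controls – DMSO neutral wells and GW8510 at 20 µM as positive · Buffer or medium – Tris/MgCl2 kinase buffer · Measure – Luminescence-derived activity versus plate DMSO and GW8510 wells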
STK33 kinase inh = human STK33 kinase inhibition. Q9BYT3. purified STK33, MBP phosphorylation, ADP-Glo luminescence. inhibition, % at 10 µM. 0.073% of 320,000 active. AID 2661;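 active means inhibition at or above 25%, using the most active replicate where run in duplicate; inactive means inhibition below 25%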
Dyrk1A ADPGlo = Dyrk1A (rat) kinase inhibition. Q63470. ADP-Glo luminescence, NFATc1 peptide. inhibition, % at 12.5 µM. 0.43% of 310,000 active. AID 504441; in the data active means inhibition above about 50%;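 further: plate controls were vehicle with enzyme for no effect and no enzyme for full effect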
ADP-Glo artifact = interferes with ADP-Glo luciferase readout without Dyrk1A. shares compounds with Dyrk1A ADPGlo. ADP-Glo luciferase artifact assay, no Dyrk1A, luminescence. AC50, µM (doses to about 12 µM), for inactives: at the highest dose activity change, negative = inhibition. 1,300 tested, under 10 active. AID 588348;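 active means fitted half-maximal dose AC50 no more than ten times the top valid tested dose, with luminescence dropping as dose rises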
Numbers without * were called inactive; x = not tested or not shown.

SMILES	CDK5 p35 inh	GSK3 alpha inh	GSK3B inh	STK33 kinase inh	Dyrk1A ADPGlo	ADP-Glo artifact
Cc1ccc(NCC(=O)N=Nc2c(O)[nH]c3ccc([N+](=O)[O-])cc23)cc1	x	1	-3	3	x	x
CC12CCC(C(=O)Nc3nccs3)(OC1=O)C2(C)C (stereo unspecified)	-1	-3	2	-1	-1	x
CNc1nc(SC)nc2ccsc12	2	0	0	2	10	x
Oc1ccc2c(ccc3[nH]cnc32)c1	3	2	2	13	79*	7%
COc1ccc2c(c1)[nH]c1c(Cl)ncnc12	3	x	-10	x	65*	11%
COc1cc(C(C)=O)ccc1Oc1ncnc2c1cnn2-c1ccc(C)c(C)c1	-1	x	-2	x	-8	x
C=CCn1c(Oc2ccc(C=O)cc2OCC)nc2c1c(=O)n(C)c(=O)n2C	0	0	2	0	-2	x
CCC1(C)NC(=O)N(CC(=O)NCC(=O)Nc2c(C)cc(C)cc2C)C1=O (stereo unspecified)	1	-1	x	2	x	x
Cn1nc(C(=O)N2CCN(C(c3ccccc3)c3ccccc3)CC2)c2ccccc2c1=O	-1	0	0	1	6	x
Oc1cccc(NC(=S)N=Nc2c(O)[nH]c3ccccc23)c1	3	x	-5	7	51*	12%
O=C1C(C=Nc2ccccc2)=C(O)c2ccccc21	2	1	-4	9	40	x
CSCCC(NC(=O)c1ccccc1Br)C(=O)N1CCCCCCC1 (stereo unspecified)	1	0	4	0	-3	x
COCCCN(C(C)=O)c1nc(-c2ccc(OC)cc2)cs1	-3	0	-4	-1	76*	7%
O=C(Nc1nc(-c2cccs2)cs1)c1ccco1	0	-2	0	-4	8	x
O=C1CCN(CCCc2ccccc2)CCN1[C@H](CO)c1ccccc1	0	-2	1	0	51*	9%
Cc1noc(NS(=O)(=O)c2ccc(N/C=C\C(=O)c3ccc(Br)cc3)cc2)c1C	0	-2	3	3	63*	7%
N#CC(C#N)=C1c2cc(S(N)(=O)=O)ccc2-c2ccc(S(N)(=O)=O)cc21	-1	x	x	x	10	x
Cc1nc(Nc2ccccc2)sc1C(=O)c1ccccc1	0	6	-15	-2	-5	x
CCC[C@H](CN[C@@H](CNC)[C@H](C)CC)NCCc1cc(C(F)(F)F)cc(C(F)(F)F)c1	1	7	-4	1	9	x
COc1ccc(/C=C2\SC(=O)NC2=S)cc1OC	0	x	0	x	58*	8%
CC(C)C[C@H]1COCCS(=O)(=O)N1Cc1cccc(Cl)c1	1	6	-7	0	51*	8%
O=C1C(=O)c2ccccc2C(O)=C1CC=C(Cl)Cl	-1	x	x	x	66*	8%
O=C(O)COc1ccc2occ(C(=O)c3ccccc3)c2c1	0	83*	2	1	66*	8%
CCOC(=O)C1=C(C)Nc2ncnn2C1c1ccccc1F (stereo unspecified)	2	3	0	-2	7	x
COc1ccc(-c2cc(NCCc3ccncc3)n3ncnc3n2)cc1	0	18	1	0	51*	5%
COc1ccc(CNC(=O)COC(=O)CCn2c(C)csc2=O)cc1OC	1	-3	3	-1	-7	x
CCCC(=O)Nc1nc(-c2ccc3c(c2)OCCO3)cs1	0	-1	x	0	55*	10%
O=C1NC(=S)SC1=Cc1ccc(F)cc1	2	x	x	x	84*	11%
